{"source": "paper PMC10028500", "about": "(RSC Advances, 2023)", "key": {"[1]": {"system": "breast (MCF-7) cancer cell line", "assay": "IC50 by MTT assay, MCF-7", "type": "cell-based", "conditions": "MCF-7, 48 h", "in_short": "(§1)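 Cells were grown in DMEM at 37 °C, 5% CO2, 95% humidity, trypsinised and counted by trypan blue/hemocytometer. 10^4 cells per well were incubated 24 h, then test compound (3.5, 7, 14, 28, 56 μM; four replicates each) was added at ~70% confluence for 48 h. MTT (0.5 mg/mL) ran 4 h, then DMSO 15 min at room temperature, read at 595 nm. IC50 came from viability vs concentration curves.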"}, "[2]": {"system": "Liver (HepG2) cancer cell line", "assay": "IC50 by MTT assay, HepG2", "type": "cell-based", "conditions": "HepG2, 48 h", "in_short": "as §1"}, "HepG2 cells": {"system": "HepG2 cells", "assay": "Flow cytometry analysis of the cell cycle of HepG2", "type": "cell-based", "conditions": "HepG2, 24 h, around IC50 concentration", "in_short": "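HepG2 cells (ca. 1 × 10^6) were seeded 24 h, then exposed to test compound for 24 h. Cells were harvested with 0.25% trypsin, spun 5 min at 1500 rpm, washed twice in PBS and fixed in 70% ethanol for 4 h at −20 °C. They were taken up in cold PBS with RNase A, stained with propidium iodide for 1 h in the dark and analysed by flow cytometry.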"}, "ct-DNA [3]": {"system": "ct-DNA", "conditions": "cited from earlier work"}, "ct-DNA [4]": {"system": "ct-DNA", "conditions": "cited from earlier work", "remark": "listed apart in the source"}}}
{"molecule": "N.N.[Cl][Pt][Cl]", "note": "[Cisplatin]", "values": [{"measurement": "IC50", "setting": "[1]", "result": "18.4 ± 2.72", "unit": "µM"}, {"measurement": "IC50", "setting": "[2]", "result": "19.7 ± 1.53", "unit": "µM"}, {"measurement": "cell population in the G1/G0, S and G2/M phases vs control", "setting": "HepG2 cells", "result": "decreases"}, {"measurement": "cell population in the sub-G phase", "setting": "HepG2 cells; control ca. 1%", "result": 47.3, "unit": "%"}]}
{"molecule": "[Cl-].[Pt+2].c1ccc(-c2cccc(-c3ccccn3)n2)nc1", "note": "[Pt(terpy)Cl]", "values": [{"measurement": "DNA binding mode", "setting": "ct-DNA [3]", "result": "shifts gradually from the intercalation mode to the covalent binding mode"}]}
{"molecule": "CC[n+]1c(-c2ccccc2)c2cc(N)ccc2c2ccc(N)cc21", "note": "[ethidium bromide]", "values": [{"measurement": "binding constant (KEB) of ethidium bromide to DNA", "setting": "ct-DNA [4]", "result": "1 × 10^5"}]}
